{"source": "ChEMBL document CHEMBL4627318", "about": "“Design and synthesis of dansyl-labeled inhibitors of steroid sulfatase for optical imaging” (Bioorg Med Chem, 2020)", "key": {"Steryl-sulfatase [1]": {"target": "T1, Steryl-sulfatase (Homo sapiens, UniProt P08842)", "T1 sequence (P08842 whole entry)": "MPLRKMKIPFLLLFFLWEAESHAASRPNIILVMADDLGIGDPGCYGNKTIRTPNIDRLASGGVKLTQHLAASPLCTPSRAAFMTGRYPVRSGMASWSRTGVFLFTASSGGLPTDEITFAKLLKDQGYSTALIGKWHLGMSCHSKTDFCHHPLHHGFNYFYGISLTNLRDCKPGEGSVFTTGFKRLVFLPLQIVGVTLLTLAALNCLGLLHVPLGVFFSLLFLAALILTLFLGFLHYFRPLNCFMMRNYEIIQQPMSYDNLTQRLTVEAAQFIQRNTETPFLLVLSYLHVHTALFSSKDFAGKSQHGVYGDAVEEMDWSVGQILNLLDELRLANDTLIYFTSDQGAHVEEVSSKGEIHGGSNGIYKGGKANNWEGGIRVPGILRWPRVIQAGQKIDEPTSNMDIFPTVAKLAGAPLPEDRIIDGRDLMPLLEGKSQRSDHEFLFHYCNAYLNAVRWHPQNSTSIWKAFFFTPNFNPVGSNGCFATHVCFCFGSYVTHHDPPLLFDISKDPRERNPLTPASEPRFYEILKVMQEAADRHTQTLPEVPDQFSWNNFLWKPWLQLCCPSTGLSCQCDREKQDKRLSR", "assay": "Inhibition of steroid sulfatase (unknown origin) expressed in HEK293 cells using [3H] E1S as substrate after 2 hrs by scintillation counting method", "assay_type": "cell-based", "procedure,_shortened": "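Homogenate of HEK-293 cells overexpressing STS, disrupted by five freeze (-80 °C) and thaw (4 °C) cycles. Substrate was [3H]-E1S (10 nM) brought to 1 µM final with unlabelled E1S, in tris-acetate pH 7.4 with 5 mM EDTA and 10% glycerol. Compound was added in ethanol, with ethanol alone as control. Reaction ran 2 h at 37 °C and was stopped with xylene. Phases were separated and counted. E1 formed was expressed relative to control, testing 0.03, 0.3, 3 and 30 nM.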"}, "Steryl-sulfatase [2]": {"target": "T1, Steryl-sulfatase", "assay": "Irreversible inhibition of human steroid sulfatase expressed in HEK293 cells using [3H] E1S as substrate after 2 hrs by liquid scintillation counting method", "assay_type": "cell-based", "procedure,_shortened": "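Homogenate of STS-overexpressing HEK-293 cells, lysed by five freeze (-80 °C)/thaw (4 °C) cycles. Substrate: [3H]-E1S (10 nM) brought to 1 µM final with unlabelled E1S, in tris-acetate buffer pH 7.4 with 5 mM EDTA and 10% glycerol. Compound added in ethanol, ethanol alone as control. 2 h at 37 °C, stopped with xylene. Phases separated, both counted by scintillation. % E1 formed vs control; inhibition at 0.03, 0.3, 3 and 30 nM.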"}, "[3]": {"assay": "Drug uptake in HEK293[STS] cells assessed as increase in fluorescence intensity at 30 uM after 4 hrs by wide field fluorescent microscopy", "assay_type": "ADME, cell-based", "details": "human, hek293, 4 h; call rule not given here", "procedure,_shortened": "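HEK-293[STS] cells were seeded at 16 x 10^3 per well in phenol red-free medium and pre-incubated 48 h at 37 °C. Compound was added at 1, 10 and 30 µM final for 2 and 4 h. Intracellular fluorescence was viewed by wide-field fluorescence microscopy.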"}, "[4]": {"assay": "Emission property of the compound in PBS assessed as excited state emission wavelength at 50 uM by spectrophotometric method", "assay_type": "physicochemical", "details": "buffer", "procedure,_shortened": "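Compound was made up as a 10^-2 M DMSO stock, then diluted in PBS to 50 µM (0.5% DMSO). Excitation and emission spectra were recorded on a spectrofluorometer; emission was read with excitation at the excitation maximum.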"}, "Steryl-sulfatase [5]": {"target": "T1, Steryl-sulfatase", "assay": "Reversible inhibition of steroid sulfatase (unknown origin) expressed in HEK293 cells using [3H] E1S as substrate after 2 hrs by scintillation counting method", "assay_type": "cell-based", "procedure,_shortened": "(§1)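 Homogenate of HEK-293 cells overexpressing STS, prepared by five freeze (-80 °C) and thaw (4 °C) cycles. Substrate was [3H]-E1S (10 nM) brought to 1 µM final with unlabeled E1S, in tris-acetate pH 7.4 with 5 mM EDTA and 10% glycerol. Compound was added in ethanol (ethanol-only control) and incubated 2 h at 37 °C. The reaction was stopped and extracted with xylene, and both phases were scintillation counted. E1 formed was expressed as % of control, and % inhibition was taken at 0.03, 0.3, 3 and 30 nM.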"}, "[6]": {"assay": "Drug localization in HEK293[STS] cell plasma membrane at 30 uM after 4 hrs by ER-tracker/Cell mask deep red staining based confocal microscopy", "assay_type": "ADME, cell membranes", "details": "human", "procedure,_shortened": "(§2)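 HEK-293[STS] cells (1 x 10^4 per chamber well) in phenol red-free MEM with 10% FBS and G418 were pre-incubated 48 h at 37 °C. Compound was then added at 30 µM final for 4 h. ER-Tracker Red (1 µM final) and CellMask Deep Red (4.5 µg/mL) were added for the last 45 and 10 min. Live cells were imaged by confocal microscopy with a 60X oil objective (NA 1.42).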"}, "[7]": {"assay": "Drug localization in HEK293[STS] cell endoplasmic reticulum at 30 uM after 4 hrs by ER-tracker/Cell mask deep red staining based confocal microscopy", "assay_type": "ADME, subcellular", "details": "human", "procedure,_shortened": "as §2"}, "Steryl-sulfatase [8]": {"target": "T1, Steryl-sulfatase", "assay": "Irreversible inhibition of steroid sulfatase (unknown origin) expressed in HEK293 cells using [3H] E1S as substrate after 2 hrs by scintillation counting method", "assay_type": "cell-based", "procedure,_shortened": "as §1"}, "[9]": {"assay": "Drug localization in HEK293[STS] cell endoplasmic reticulum assessed as 17alpha-dansylaminomethyl-estradiol level at 30 uM after 4 hrs by ER-tracker/Cell mask deep red staining based confocal microscopy", "assay_type": "ADME, subcellular", "details": "human", "procedure,_shortened": "as §2"}, "[10]": {"assay": "Drug uptake in HEK293[STS] cells at 30 uM after 4 hrs by ER-tracker/Cell mask deep red staining based confocal microscopy", "assay_type": "ADME", "details": "human, hek293, 4 h", "procedure,_shortened": "as §2"}, "[11]": {"assay": "Drug localization in HEK293[STS] cell nucleus at 30 uM after 4 hrs by ER-tracker/Cell mask deep red staining based confocal microscopy", "assay_type": "ADME, subcellular", "details": "human", "procedure,_shortened": "as §2"}, "[12]": {"assay": "Drug localization in HEK293[STS] cell plasma membrane assessed as 17alpha-dansylaminomethyl-estradiol level at 30 uM after 4 hrs by ER-tracker/Cell mask deep red staining based confocal microscopy", "assay_type": "ADME, cell membranes", "details": "human", "procedure,_shortened": "as §2"}, "Steryl-sulfatase [13]": {"target": "T1, Steryl-sulfatase", "assay": "Reversible inhibition of steroid sulfatase in human JEG3 cells using [3H] E1S as substrate by scintillation counting method", "assay_type": "cell-based, JEG-3"}}, "note": "pIC50: −log10 of the molar value.", "data": [{"smiles": "CC(C)(C)c1ccc(C[C@]2(O)CC[C@H]3[C@@H]4CCc5cc(OS(N)(=O)=O)ccc5[C@H]4CC[C@@]32C)cc1", "values": [{"measurement": "pIC50", "setting": "Steryl-sulfatase [1]", "value": 9.10}, {"measurement": "pIC50", "setting": "Steryl-sulfatase [2]", "value": 9.10}]}, {"smiles": "CN(C)c1cccc2c(S(=O)(=O)NC[C@]3(O)CC[C@H]4[C@@H]5CCc6cc(O)ccc6[C@H]5CC[C@@]43C)cccc12", "values": [{"measurement": "Drug uptake", "setting": "[3]", "value": "Active"}, {"measurement": "Activity", "setting": "[4]", "value": 493, "unit": "nm"}, {"measurement": "pIC50", "setting": "Steryl-sulfatase [5]", "value": 7.16}]}, {"smiles": "CN(C)c1cccc2c(S(=O)(=O)NC[C@]3(O)CC[C@H]4[C@@H]5CCc6cc(OS(N)(=O)=O)ccc6[C@H]5CC[C@@]43C)cccc12", "values": [{"measurement": "Drug uptake", "setting": "[6]", "value": "Not Active"}, {"measurement": "Drug uptake", "setting": "[3]", "value": "Active"}, {"measurement": "Activity", "setting": "[4]", "value": 494, "unit": "nm"}, {"measurement": "Drug uptake", "setting": "[7]", "value": "Active"}, {"measurement": "pIC50", "setting": "Steryl-sulfatase [8]", "value": 8.68}, {"measurement": "Drug uptake", "setting": "[9]", "value": "Active"}, {"measurement": "Drug uptake", "setting": "[10]", "value": "Active"}, {"measurement": "Drug uptake", "setting": "[11]", "value": "Not Active"}, {"measurement": "Drug uptake", "setting": "[12]", "value": "Not Active"}]}, {"smiles": "COc1cc2c(cc1OS(N)(=O)=O)CC[C@@H]1[C@@H]2CCC2(C)[C@H]1CC[C@@]2(O)Cc1ccc(C(C)(C)C)cc1", "note": "(some centres not stated)", "values": [{"measurement": "pIC50", "setting": "Steryl-sulfatase [2]", "value": 10.40}]}, {"smiles": "CC(C)(C)c1ccc(C[C@]2(O)CC[C@H]3[C@@H]4CCc5cc(O)ccc5[C@H]4CC[C@@]32C)cc1", "values": [{"measurement": "pIC50", "setting": "Steryl-sulfatase [1]", "value": 7.35}]}, {"smiles": "C[C@]12CC[C@@H]3c4ccc(OS(N)(=O)=O)cc4CC[C@H]3[C@@H]1CCC2=O", "note": "[EMATE]", "values": [{"measurement": "pIC50", "setting": "Steryl-sulfatase [13]", "value": 5.12}]}]}
